Drawing on ChEMBL document CHEMBL5696442, “Discovery of type II inhibitors of TGFβ-activated kinase 1 (TAK1) and mitogen-activated protein kinase kinase kinase kinase 2 (MAP4K2)” (J Med Chem, 2015), this text covers inhibition for four compounds.

Test [1] deals with Proto-oncogene tyrosine-protein kinase Src (Homo sapiens, UniProt P12931). The test is described as follows: Inhibition of SRC Lys1 labeling site in human Huh-7 cell lysate at 1 uM by KiNativ Profiling analysis relative to control. It is filed as subcellular.
Test [2] addresses T1, Mitogen-activated protein kinase 13 (Homo sapiens) (UniProt O15264).
T1 sequence (whole entry): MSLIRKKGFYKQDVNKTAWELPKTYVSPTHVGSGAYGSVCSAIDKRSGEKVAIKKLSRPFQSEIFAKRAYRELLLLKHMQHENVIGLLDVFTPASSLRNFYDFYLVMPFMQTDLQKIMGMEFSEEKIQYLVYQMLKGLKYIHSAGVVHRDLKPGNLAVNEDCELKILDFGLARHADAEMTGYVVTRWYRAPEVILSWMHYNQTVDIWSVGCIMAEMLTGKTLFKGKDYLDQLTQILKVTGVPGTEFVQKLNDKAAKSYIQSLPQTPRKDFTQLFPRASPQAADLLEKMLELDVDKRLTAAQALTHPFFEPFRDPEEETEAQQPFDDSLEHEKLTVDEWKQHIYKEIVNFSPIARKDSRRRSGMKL
The test is described as follows: Inhibition of p38delta Lys2 labeling site in human Huh-7 cell lysate at 1 uM by KiNativ Profiling analysis relative to control. Type of test: subcellular.

Test [3] has as its target Cyclin-dependent kinase 2 (Homo sapiens) (UniProt P24941). Briefly: Inhibition of CDK2 Lys2 labeling site in human A-375 cells at 0.5 uM by KiNativ Profiling analysis relative to control. Type of test: cell-based. The gist of the method:
(§1)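 Live A375 melanoma cells were treated with compound at 5 or 0.5 μM. The cells were then lysed, and the lysates were labeled with a lysine-reactive ATP or ADP-biotin acyl probe (KiNativ). Inhibition is the compound's protection of each kinase labeling-site peptide from probe labeling, relative to untreated control.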

For test [4], the target named is Cyclin-dependent kinase 16 (Homo sapiens) (UniProt Q00536). Briefly: Inhibition of PFTAIRE1 Lys1 labeling site in human A-375 cells at 0.5 uM by KiNativ Profiling analysis relative to control. It is filed as cell-based.
The target in test [5] is Serine/threonine-protein kinase Chk2 (Homo sapiens) (UniProt O96017). The test is described as follows: Inhibition of CHK2 Lys1 labeling site in human A-375 cells at 0.05 uM by KiNativ Profiling analysis relative to control. It is filed as cell-based.
Test [6] concerns the target Serine/threonine-protein kinase WNK4 (Homo sapiens) (UniProt Q96J92). Briefly: Inhibition of Wnk4 ACT labeling site in human A-375 cells at 0.5 uM by KiNativ Profiling analysis relative to control. Type of test: cell-based.
In test [7] the target is T2, Ephrin type-B receptor 4 (Homo sapiens) (UniProt P54760).
T2 sequence (whole entry): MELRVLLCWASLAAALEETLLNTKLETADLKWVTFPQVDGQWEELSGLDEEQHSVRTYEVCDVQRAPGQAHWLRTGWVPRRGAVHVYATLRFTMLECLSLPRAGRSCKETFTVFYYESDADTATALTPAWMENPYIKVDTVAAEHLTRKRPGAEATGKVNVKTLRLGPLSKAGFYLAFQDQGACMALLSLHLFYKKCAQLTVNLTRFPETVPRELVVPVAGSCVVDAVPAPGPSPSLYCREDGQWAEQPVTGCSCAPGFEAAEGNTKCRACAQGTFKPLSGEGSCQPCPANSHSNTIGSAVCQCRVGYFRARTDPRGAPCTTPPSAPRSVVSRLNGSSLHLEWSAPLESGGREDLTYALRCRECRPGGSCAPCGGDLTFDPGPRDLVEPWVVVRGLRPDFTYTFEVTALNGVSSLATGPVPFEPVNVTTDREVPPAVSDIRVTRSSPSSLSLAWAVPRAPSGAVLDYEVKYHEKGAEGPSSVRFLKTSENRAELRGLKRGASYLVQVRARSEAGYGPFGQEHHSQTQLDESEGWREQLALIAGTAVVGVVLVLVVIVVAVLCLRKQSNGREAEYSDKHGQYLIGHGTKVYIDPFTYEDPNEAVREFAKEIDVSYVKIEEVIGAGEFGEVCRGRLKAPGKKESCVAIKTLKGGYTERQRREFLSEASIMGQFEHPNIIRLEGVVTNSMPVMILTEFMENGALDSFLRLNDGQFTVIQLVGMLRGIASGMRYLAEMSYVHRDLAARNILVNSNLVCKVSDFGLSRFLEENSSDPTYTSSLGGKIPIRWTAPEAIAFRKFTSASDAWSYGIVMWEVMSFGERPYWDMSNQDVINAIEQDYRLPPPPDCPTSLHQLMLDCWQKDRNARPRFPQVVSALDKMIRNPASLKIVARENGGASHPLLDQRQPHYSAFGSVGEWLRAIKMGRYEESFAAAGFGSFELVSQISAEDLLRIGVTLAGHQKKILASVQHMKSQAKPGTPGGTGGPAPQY
The test is described as follows: Inhibition of EphB4 ACT labeling site in human A-375 cells at 0.5 uM by KiNativ Profiling analysis relative to control. It is filed as cell-based. The gist of the method: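 Live A375 melanoma cells were treated with compound at 0.5 or 5 μM, then lysed. Lysates were labeled with a lysine-reactive ATP or ADP-biotin probe. The read-out was protection of each kinase probe-labeling site from labeling, relative to control.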

Test [8] addresses Serine/threonine-protein kinase WNK1 (Homo sapiens) (UniProt Q9H4A3). Briefly: Inhibition of Wnk1 Lys2 labeling site in human A-375 cells at 0.5 uM by KiNativ Profiling analysis relative to control. It is filed as cell-based.
In test [9] the target is T3, Mixed lineage kinase domain-like protein (Homo sapiens) (UniProt Q8NB16).
T3 sequence (whole entry): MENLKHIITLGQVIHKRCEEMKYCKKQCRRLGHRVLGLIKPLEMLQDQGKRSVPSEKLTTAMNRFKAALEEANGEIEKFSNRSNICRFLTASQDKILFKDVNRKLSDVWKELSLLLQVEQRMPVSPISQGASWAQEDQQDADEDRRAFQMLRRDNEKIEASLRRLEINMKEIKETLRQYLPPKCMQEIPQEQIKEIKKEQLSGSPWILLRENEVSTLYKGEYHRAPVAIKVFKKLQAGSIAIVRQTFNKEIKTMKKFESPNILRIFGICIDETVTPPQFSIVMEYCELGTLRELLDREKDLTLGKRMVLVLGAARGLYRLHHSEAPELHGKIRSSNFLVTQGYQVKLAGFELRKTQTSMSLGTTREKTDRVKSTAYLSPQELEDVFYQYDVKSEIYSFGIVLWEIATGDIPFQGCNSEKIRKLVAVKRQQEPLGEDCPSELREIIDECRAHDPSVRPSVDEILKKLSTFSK
Briefly: Inhibition of MLKL Lys1 labeling site in human A-375 cells at 0.5 uM by KiNativ Profiling analysis relative to control. It is filed as cell-based.

For test [10], the target named is Serine/threonine-protein kinase WNK2 (Homo sapiens) (UniProt Q9Y3S1). The test is described as follows: Inhibition of Wnk2 ACT labeling site in human A-375 cells at 5 uM by KiNativ Profiling analysis relative to control. Type of test: cell-based.
The target of test [11] is Serine/threonine-protein kinase WNK1 (Homo sapiens) (UniProt Q9H4A3). Briefly: Inhibition of Wnk1 ACT labeling site in human A-375 cells at 5 uM by KiNativ Profiling analysis relative to control. Type of test: cell-based.
For test [12], the target named is Calcium/calmodulin-dependent protein kinase type II subunit gamma (Homo sapiens) (UniProt Q13555). Briefly: Inhibition of CaMK2g Lys1 labeling site harbouring TSTQEYAAKIINTK in human A-375 cells at 0.5 uM by KiNativ Profiling analysis relative to control. Type of test: cell-based. An outline of the steps:
as §1

Structures are written as SMILES.

Chain of Serine/threonine-protein kinase WNK1 (Homo sapiens) (Q9H4A3 whole entry, looked up, the tested form may be a part): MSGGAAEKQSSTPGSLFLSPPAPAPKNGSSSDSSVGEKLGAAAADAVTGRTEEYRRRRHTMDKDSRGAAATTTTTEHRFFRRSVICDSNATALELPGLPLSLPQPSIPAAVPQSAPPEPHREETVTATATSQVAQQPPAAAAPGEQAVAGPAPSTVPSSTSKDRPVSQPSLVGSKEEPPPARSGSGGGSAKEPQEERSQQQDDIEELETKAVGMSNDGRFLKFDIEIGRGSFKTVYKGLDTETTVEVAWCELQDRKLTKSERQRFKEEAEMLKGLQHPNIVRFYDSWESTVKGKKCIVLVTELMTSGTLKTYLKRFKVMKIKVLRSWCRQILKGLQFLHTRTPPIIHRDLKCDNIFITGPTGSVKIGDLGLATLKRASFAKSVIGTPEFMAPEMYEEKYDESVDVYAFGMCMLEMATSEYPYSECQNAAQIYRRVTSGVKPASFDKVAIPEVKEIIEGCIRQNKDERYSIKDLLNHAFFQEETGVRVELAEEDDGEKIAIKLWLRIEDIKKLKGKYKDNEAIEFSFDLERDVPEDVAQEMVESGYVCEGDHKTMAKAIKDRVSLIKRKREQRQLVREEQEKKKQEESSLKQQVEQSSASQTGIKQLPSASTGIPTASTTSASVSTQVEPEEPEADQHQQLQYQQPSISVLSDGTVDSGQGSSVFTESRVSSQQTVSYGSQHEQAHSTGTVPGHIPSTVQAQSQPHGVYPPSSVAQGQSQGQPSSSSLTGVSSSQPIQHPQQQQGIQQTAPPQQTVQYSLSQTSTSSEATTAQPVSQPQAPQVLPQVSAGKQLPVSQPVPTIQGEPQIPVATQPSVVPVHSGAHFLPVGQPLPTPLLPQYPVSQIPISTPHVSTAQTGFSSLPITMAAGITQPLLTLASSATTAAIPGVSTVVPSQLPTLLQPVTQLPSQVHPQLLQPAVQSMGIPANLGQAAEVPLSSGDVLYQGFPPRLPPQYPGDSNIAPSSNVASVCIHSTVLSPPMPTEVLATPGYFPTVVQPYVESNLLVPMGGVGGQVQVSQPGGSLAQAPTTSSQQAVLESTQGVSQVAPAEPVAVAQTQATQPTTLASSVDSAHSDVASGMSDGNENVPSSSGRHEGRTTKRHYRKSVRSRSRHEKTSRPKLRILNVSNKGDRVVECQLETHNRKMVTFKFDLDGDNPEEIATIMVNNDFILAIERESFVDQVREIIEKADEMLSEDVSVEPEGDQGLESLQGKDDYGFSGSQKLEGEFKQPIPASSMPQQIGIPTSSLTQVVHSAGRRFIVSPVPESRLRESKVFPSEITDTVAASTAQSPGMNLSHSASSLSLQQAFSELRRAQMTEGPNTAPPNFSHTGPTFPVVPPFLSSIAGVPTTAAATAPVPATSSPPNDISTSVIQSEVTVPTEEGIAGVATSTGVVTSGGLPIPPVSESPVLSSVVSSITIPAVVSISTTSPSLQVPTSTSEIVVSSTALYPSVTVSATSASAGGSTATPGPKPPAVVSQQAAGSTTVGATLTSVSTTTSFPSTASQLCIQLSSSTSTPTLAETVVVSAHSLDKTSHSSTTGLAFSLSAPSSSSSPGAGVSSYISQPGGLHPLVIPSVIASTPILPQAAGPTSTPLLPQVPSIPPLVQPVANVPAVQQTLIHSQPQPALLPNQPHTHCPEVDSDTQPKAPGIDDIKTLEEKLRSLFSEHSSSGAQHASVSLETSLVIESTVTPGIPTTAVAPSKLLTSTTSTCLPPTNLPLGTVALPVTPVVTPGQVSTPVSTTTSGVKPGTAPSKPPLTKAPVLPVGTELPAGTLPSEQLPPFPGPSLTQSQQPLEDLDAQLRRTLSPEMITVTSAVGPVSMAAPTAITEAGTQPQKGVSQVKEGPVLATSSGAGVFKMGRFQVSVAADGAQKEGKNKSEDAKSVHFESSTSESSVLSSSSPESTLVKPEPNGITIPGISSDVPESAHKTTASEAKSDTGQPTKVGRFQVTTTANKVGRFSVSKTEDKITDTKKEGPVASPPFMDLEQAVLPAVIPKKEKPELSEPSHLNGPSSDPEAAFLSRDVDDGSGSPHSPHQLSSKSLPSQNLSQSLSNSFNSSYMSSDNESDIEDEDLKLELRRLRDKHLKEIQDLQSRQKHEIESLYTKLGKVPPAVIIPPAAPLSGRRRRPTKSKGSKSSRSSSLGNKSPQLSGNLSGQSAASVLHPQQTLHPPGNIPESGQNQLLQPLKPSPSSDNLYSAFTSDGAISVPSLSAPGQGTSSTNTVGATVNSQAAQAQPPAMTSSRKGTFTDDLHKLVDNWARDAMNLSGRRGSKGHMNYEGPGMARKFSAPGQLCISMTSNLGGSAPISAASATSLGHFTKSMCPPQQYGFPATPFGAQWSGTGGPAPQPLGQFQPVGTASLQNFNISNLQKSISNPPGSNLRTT
Chain of Serine/threonine-protein kinase WNK2 (Homo sapiens) (Q9Y3S1 whole entry): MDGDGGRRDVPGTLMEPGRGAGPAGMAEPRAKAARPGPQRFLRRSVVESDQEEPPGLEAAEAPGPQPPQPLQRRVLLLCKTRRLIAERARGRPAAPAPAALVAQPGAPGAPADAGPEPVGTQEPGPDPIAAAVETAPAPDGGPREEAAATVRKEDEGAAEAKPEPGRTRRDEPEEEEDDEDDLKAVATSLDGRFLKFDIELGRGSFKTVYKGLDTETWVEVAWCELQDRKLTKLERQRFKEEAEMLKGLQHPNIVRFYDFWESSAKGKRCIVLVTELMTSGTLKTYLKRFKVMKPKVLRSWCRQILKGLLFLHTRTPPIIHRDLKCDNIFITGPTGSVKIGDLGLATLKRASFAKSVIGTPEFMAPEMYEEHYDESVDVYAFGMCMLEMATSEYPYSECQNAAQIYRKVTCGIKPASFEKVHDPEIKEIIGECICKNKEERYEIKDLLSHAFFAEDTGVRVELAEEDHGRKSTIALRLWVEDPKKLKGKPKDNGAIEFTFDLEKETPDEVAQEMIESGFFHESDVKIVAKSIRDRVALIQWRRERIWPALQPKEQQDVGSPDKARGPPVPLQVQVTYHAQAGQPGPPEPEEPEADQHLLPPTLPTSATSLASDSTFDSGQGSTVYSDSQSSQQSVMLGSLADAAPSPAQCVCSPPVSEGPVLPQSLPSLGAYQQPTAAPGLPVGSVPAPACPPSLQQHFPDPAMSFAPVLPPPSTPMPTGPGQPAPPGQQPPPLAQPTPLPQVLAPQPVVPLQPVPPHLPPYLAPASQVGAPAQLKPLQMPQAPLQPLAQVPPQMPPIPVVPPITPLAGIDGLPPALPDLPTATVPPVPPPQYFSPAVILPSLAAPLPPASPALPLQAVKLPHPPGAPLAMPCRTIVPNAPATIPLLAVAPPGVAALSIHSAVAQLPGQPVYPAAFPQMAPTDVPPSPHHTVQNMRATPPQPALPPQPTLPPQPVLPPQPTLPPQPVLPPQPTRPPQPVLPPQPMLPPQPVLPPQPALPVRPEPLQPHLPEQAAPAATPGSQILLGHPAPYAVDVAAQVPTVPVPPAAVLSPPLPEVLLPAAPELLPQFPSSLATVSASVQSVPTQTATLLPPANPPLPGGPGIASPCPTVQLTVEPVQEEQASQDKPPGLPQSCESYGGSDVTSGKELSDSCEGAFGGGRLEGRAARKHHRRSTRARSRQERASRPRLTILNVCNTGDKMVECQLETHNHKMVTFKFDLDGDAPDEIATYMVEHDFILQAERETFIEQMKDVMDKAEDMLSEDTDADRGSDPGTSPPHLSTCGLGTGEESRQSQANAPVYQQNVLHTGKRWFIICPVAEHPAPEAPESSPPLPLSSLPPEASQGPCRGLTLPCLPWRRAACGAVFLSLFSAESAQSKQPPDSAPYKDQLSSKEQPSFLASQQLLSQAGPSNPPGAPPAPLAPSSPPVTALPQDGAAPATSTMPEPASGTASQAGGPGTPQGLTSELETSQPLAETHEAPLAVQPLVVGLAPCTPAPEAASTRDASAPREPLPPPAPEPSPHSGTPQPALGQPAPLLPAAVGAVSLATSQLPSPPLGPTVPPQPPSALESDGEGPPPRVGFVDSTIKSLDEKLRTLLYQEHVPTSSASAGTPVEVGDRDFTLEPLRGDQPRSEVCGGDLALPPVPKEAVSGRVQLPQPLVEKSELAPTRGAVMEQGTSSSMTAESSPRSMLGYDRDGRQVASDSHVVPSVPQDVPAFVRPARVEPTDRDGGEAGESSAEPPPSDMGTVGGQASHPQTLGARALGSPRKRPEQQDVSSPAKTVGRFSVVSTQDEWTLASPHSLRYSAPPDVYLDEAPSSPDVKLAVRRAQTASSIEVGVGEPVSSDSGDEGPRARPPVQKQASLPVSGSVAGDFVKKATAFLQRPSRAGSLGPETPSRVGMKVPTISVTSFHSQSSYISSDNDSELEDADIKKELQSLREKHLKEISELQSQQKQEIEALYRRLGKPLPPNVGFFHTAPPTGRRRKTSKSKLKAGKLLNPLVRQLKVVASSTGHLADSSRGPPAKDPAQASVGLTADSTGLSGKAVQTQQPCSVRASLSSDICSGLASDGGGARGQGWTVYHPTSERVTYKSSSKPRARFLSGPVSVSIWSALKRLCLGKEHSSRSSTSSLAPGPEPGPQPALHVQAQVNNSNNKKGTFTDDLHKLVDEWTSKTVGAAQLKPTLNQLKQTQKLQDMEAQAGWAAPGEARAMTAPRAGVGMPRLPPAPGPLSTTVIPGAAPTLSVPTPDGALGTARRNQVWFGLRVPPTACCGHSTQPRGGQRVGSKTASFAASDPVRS
Chain of Cyclin-dependent kinase 16 (Homo sapiens) (Q00536 whole entry): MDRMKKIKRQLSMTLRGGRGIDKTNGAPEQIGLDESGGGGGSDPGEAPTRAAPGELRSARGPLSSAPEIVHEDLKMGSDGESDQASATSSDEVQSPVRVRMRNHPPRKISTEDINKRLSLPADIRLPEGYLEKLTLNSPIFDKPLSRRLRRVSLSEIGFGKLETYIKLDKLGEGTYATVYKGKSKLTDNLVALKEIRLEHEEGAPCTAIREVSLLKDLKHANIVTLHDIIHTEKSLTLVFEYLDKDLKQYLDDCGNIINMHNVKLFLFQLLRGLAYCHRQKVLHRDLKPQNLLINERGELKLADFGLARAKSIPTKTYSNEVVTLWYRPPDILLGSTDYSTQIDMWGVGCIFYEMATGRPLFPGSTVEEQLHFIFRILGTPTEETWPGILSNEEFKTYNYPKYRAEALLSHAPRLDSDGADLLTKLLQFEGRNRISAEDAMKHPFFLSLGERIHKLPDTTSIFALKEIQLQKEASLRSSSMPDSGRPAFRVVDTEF

Usually inhibition stands for the change of the read-out against control, counted positive when it falls. In the case of `CNc1cc(Oc2cc(C(=O)Nc3cc(N4CCN(C)CC4)cc(C(F)(F)F)c3)ccc2C)ncn1`, the inhibition in [1] was 18.1%; in test [2], 12.8%.
Consider `CCN1CCN(Cc2ccc(NC(=O)c3ccc(C)c(/C=C/c4cnc5[nH]ccc5c4OC)c3)cc2C(F)(F)F)CC1`, for which the inhibition in test [3] is 19.4%; in [4] it was 11.9%; in test [5] it was 2.9%; in test [6], 6.9%; in test [7], 78.1%; in [8], 7.9%. The inhibition is 20.1% in test [9], -4.5% in test [10], -4.5% in test [11] and 34.3% in test [12].
For `CNc1cc(Oc2cc(C(=O)Nc3cc(-n4cnc(C)c4)cc(C(F)(F)F)c3)ccc2C)ncn1`, the results for the inhibition in test [1] and in test [2] were -2.8% and 5.5%, respectively.
With `CCN1CCN(Cc2ccc(NC(=O)c3ccc(C)c(Oc4ccnc5[nH]ccc45)c3)cc2C(F)(F)F)CC1`, the inhibition in test [3] was 4.5%; in test [4] it was 41.3%; in test [5] it was -1.9%; in [6], 3.9%; in [7] it was 39.2%; in [8], -3%. The inhibition in test [9] worked out at 7.8%; in [10], 14.4%; in test [11], 14.4%; in [12], 19.2%.
